pIC50: −log10 of the molar value.
Assays:
[1] = system: Plasmodium falciparum; test: Inhibitory activity against Plasmodium falciparum FcB1
[2] = target: T1, Aminopeptidase N (Plasmodium falciparum FcB1/Columbia, UniProt O96935); test: Inhibitory activity for Plasmodium falciparum Zinc aminopeptidase
T1 sequence (O96935 whole entry): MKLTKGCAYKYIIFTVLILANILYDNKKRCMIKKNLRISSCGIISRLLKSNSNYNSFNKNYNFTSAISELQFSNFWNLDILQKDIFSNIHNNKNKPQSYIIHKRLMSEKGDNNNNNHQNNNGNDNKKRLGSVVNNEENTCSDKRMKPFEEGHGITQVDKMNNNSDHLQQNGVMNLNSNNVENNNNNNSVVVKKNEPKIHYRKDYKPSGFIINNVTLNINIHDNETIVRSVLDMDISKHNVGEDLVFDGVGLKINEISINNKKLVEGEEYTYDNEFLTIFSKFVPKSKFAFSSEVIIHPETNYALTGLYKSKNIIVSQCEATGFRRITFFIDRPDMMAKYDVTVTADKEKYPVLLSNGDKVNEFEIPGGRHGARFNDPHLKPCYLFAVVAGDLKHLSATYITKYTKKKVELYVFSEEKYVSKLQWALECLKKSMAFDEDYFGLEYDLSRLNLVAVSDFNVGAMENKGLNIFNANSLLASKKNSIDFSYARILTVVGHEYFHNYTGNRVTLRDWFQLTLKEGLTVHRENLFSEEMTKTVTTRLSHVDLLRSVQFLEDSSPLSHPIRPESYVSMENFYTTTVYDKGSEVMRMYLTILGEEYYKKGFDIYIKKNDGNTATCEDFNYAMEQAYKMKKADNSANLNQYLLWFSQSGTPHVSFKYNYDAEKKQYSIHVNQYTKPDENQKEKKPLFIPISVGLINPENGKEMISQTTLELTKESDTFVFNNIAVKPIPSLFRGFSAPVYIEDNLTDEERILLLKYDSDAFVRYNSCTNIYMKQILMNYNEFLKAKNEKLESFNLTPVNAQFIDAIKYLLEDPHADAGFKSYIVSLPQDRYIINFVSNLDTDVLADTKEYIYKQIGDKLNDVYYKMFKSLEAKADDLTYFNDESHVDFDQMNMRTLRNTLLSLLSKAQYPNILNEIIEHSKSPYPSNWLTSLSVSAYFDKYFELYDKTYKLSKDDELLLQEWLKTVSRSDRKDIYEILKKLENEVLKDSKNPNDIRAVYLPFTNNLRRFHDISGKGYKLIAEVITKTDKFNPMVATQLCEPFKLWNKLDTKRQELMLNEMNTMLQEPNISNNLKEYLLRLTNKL

[3] = system: Plasmodium falciparum; test: Inhibitory activity against Plasmodium falciparum Zinc-aminopeptidase PfA-M1 at 10 uM; assay type: functional
How it was run: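 Native purified PfA-M1, diluted 10-fold in 25 mM Tris-HCl pH 7.4. Enzyme pre-incubated 10 min at rt with inhibitor (10 µM final, DMSO present), then Leu-pNA substrate added. Kinetics followed at 405 nm. Initial velocities normalized to the no-inhibitor control (Vmax). Single-point percent inhibition (Z' 0.82). Bestatin as reference.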

Row | SMILES | pIC50 [1] | pIC50 [2] | inhibition at 10 µM [3] [%]
1 | CC(C)C[C@H](NC(=O)[C@@H](O)[C@H](N)Cc1ccccc1)C(=O)O [UBENIMEX] | 4.54 | – | –
2 | CC(C)CC(C(=O)NO)C(=O)N(CCCN1CCN(CCCNc2ccnc3cc(Cl)ccc23)CC1)CC(C)C (centres undefined) | 6.82 | – | –
3 | NCCC(=O)N(CCCN1CCN(CCCNc2ccnc3cc(Cl)ccc23)CC1)CC1CC1 | 6.40 | 4.68 | –
4 | CC(C)CN(CCCN1CCN(CCCNc2ccnc3cc(Cl)ccc23)CC1)C(=O)CC(=O)NO | 6.50 | 6.07 | –
5 | O=C(O)CCC(=O)N(CCCN1CCN(CCCNc2ccnc3cc(Cl)ccc23)CC1)CC1CC1 | 5.86 | < 5.00 | 22
